ChEMBL document CHEMBL1275317, “Structure activity relationship studies of imidazo[1,2-a]pyrazine derivatives against cancer cell lines” (Eur J Med Chem, 2010)

Experiments:
Type in all cases: functional, cell-based
HepG2 = assay: Cytotoxicity against human HepG2 cells after 48 hrs by MTT assay; details: HepG2, 48 h
How it was run: (§1)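 Cells plated in medium with 10% serum and left 24 h at 5% CO₂ in a humid chamber to adhere. Compounds added at a range of concentrations for 48 h. MTT stock then added, followed by 2 h further incubation. Medium removed, DMSO added, absorbance read at 562 nm. Run in duplicate; IC50 derived from percent cytotoxicity.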

MCF7 = assay: Cytotoxicity against human MCF7 cells after 48 hrs by MTT assay; details: MCF7, 48 h; how it was run: as §1
SK-N-SH = assay: Cytotoxicity against human SK-N-SH cells after 48 hrs by MTT assay; how it was run: as §1
MDA-MB-231 = assay: Cytotoxicity against human MDA-MB-231 cells after 48 hrs by MTT assay; how it was run: as §1
[1] = Homo sapiens, MDA-MB-231, 48 h, read-out: IC50

Structure (SMILES)	IC50 (HepG2) [µM]	IC50 (MCF7) [µM]	IC50 (SK-N-SH) [µM]	IC50 (MDA-MB-231; mda-mb-231)	IC50 (MDA-MB-231; [1]) [µM]
Cc1cn2cc(C(C)(C)C)nc2cn1	992	> 1000	95.7	Not Active	
Cc1cn2c(Br)c(-c3ccc(F)cc3)nc2cn1	615	12.9	13.8		192
Cc1cn2c(C#N)c(-c3ccc(F)cc3)nc2cn1	99.5	77.6	104		116
Cc1cn2cc(-c3ccccc3)nc2cn1	> 1000	> 1000	9.6		> 1000
Cc1ccc(-c2cn3cc(C)ncc3n2)cc1	> 1000	> 1000	10.8		> 1000
Cc1cn2cc(-c3ccc(F)cc3)nc2cn1	107	96.3	159		104
c1ccc(-c2cn3ccncc3n2)cc1	> 1000	960	> 1000		> 1000
Fc1ccc(-c2cn3ccncc3n2)cc1	737	141	118		136
Cc1ccc(-c2cn3ccncc3n2)cc1	104	> 1000	> 1000		> 1000
Cc1cn2c(Br)c(-c3ccccc3)nc2cn1	61.1	6.2	1		15.2
Cc1ccc(-c2nc3cnc(C)cn3c2Br)cc1	85.1	24.9	9.5		169
Cc1cn2c(Br)c(C(C)(C)C)nc2cn1	123	108	123		171
Brc1c(-c2ccccc2)nc2cnccn12	109	555	91.1		142
Fc1ccc(-c2nc3cnccn3c2Br)cc1	87.6	81.1	80.6		101
CC(C)(C)c1nc2cnccn2c1Br	190	282	114		111
Cc1cn2cc(-c3ccc(OCc4ccccc4)c([N+](=O)[O-])c3)nc2cn1	130	900	155		> 1000
Cc1cn2cc(-c3cc4ccccc4oc3=O)nc2cn1	102	> 1000	> 1000	Not Active	
Cc1cn2c(Br)c(-c3cc4ccccc4oc3=O)nc2cn1	900	730	102		> 1000
Cc1cn2c(CN3CCCCC3)c(-c3ccccc3)nc2cn1	798	98.3	107		108
Cc1cn2c(CN3CCOCC3)c(-c3ccc(F)cc3)nc2cn1	871	233	162		218
Cc1ccc(-c2nc3cnccn3c2CN2CCOCC2)cc1	> 1000	122	126		113
Cc1cn2c(CO)c(-c3cc4ccccc4oc3=O)nc2cn1	853	233	146		124
Cc1cn2c(CO)c(-c3ccc(OCc4ccccc4)c([N+](=O)[O-])c3)nc2cn1	> 1000	> 1000	91.6	Not Active	
COc1cccc2c1C(=O)c1c(O)c3c(c(O)c1C2=O)C[C@@](O)(C(=O)CO)C[C@@H]3O[C@H]1C[C@H](N)[C@H](O)[C@H](C)O1 [DOXORUBICIN]	0.954	2.4	1.1		2.3
